Assay results reported in ChEMBL document CHEMBL3351992, “Modular assembly of purine-like bisphosphonates as inhibitors of HIV-1 reverse transcriptase” (J Med Chem, 2014).
Calls of active or inactive are those of the source. The calls are words filed in the database; no cut-off is given here.

Tests used:
[1] = molecular target: Human immunodeficiency virus type 1 reverse transcriptase (Human immunodeficiency virus 1, UniProt Q72547); experiment: Inhibition of wild type HIV1 reverse transcriptase assessed as inhibition of DNA primer extension using [8-3H(N)]-dATP by scintillation proximity assay
In short: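 Biotinylated PPT80 DNA template annealed to DNA PPT primer (50 nM hybrid), preincubated 5 min at 37 °C with inhibitor in 50 mM Tris pH 7.8, 50 mM NaCl, 6 mM MgCl2, 4 μM dCTP/dGTP/dTTP, 0.5 μM [8-3H]-dATP. Purified RT added and reaction run 5 min. Quenched with EDTA plus streptavidin SPA beads. Beads counted after ~8 h settling. Ten-point 3-fold dilutions from 100 μM to 10 nM, DMSO ≤5%. Activity taken relative to uninhibited controls. IC50 from variable-slope sigmoidal fit; triplicate determinations.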

[2] = molecular target: Human immunodeficiency virus type 1 reverse transcriptase (Human immunodeficiency virus 1, UniProt Q72547, M184V); experiment: Inhibition of wild type HIV1 reverse transcriptase M184V mutant assessed as inhibition of DNA primer extension using [8-3H(N)]-dATP by scintillation proximity assay
In short: (§1)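 50 nM biotinylated PPT80 template/PPT primer and inhibitor (10-step 3-fold series, 100 μM–10 nM final, DMSO ≤5%) were preincubated 5 min at 37 °C. Buffer: 50 mM Tris pH 7.8, 50 mM NaCl, 6 mM MgCl2, 4 μM dCTP/dGTP/dTTP, 0.5 μM [3H]dATP. RT started the 5-min reaction, stopped with EDTA/streptavidin SPA beads. Counts were normalized to uninhibited controls; IC50 from variable-slope sigmoid fit.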

[3] = molecular target: Human immunodeficiency virus type 1 reverse transcriptase (Human immunodeficiency virus 1, UniProt Q72547, K65R); experiment: Inhibition of wild type HIV1 reverse transcriptase K65R mutant assessed as inhibition of DNA primer extension using [8-3H(N)]-dATP by scintillation proximity assay; in short: as §1
[4] = molecular target: T1, Farnesyl pyrophosphate synthase (Homo sapiens) (UniProt P14324); experiment: Inhibition of human FPPS at 10 uM
T1 sequence (whole entry): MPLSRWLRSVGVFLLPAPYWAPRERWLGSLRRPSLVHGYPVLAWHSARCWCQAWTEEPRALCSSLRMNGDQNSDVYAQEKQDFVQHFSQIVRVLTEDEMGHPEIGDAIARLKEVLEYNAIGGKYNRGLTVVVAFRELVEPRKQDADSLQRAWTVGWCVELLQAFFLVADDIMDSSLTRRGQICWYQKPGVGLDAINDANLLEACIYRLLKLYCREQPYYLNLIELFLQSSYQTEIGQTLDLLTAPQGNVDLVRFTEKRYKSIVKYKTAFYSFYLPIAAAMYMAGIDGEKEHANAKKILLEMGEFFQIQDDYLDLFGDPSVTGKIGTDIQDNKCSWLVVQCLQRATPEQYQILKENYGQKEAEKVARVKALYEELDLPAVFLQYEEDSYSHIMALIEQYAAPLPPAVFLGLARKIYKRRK

[5] = tested on: Human immunodeficiency virus type 1 reverse transcriptase (Human immunodeficiency virus 1), Q72547 [M184V]; experiment: Inhibition of wild type HIV1 reverse transcriptase M184V mutant assessed as inhibition of DNA primer extension using [8-3H(N)]-dATP by scintillation proximity assay relative to wild type
[6] = molecular target: T2, Geranylgeranyl pyrophosphate synthase (Homo sapiens) (UniProt O95749); experiment: Inhibition of human GGPPS at 10 uM
T2 sequence (whole entry): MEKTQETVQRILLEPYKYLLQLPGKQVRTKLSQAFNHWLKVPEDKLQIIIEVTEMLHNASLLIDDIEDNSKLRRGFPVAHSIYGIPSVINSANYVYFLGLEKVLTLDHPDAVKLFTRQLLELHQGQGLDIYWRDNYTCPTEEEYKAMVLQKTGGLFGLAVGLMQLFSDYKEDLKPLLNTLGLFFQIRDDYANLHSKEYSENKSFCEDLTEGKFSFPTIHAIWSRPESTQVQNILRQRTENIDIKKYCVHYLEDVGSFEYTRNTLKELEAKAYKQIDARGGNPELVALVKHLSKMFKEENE

[7] = tested on: Human immunodeficiency virus type 1 reverse transcriptase (Human immunodeficiency virus 1), Q72547 [K65R]; experiment: Inhibition of wild type HIV1 reverse transcriptase K65R mutant assessed as inhibition of DNA primer extension using [8-3H(N)]-dATP by scintillation proximity assay relative to wild type
[8] = molecular target: T1, Farnesyl pyrophosphate synthase (Homo sapiens); experiment: Inhibition of human FPPS at 50 uM
[9] = molecular target: T2, Geranylgeranyl pyrophosphate synthase (Homo sapiens); experiment: Inhibition of human GGPPS at 50 uM

## CSc1nc2ncnc(NCC(P(=O)(O)O)P(=O)(O)O)c2cc1-c1ccc(OC(C)C)cc1
[1]
  IC50: 7.1 µM

## CSc1nc2ncnc(NCC(P(=O)(O)O)P(=O)(O)O)c2cc1-c1ccccc1
[2]
  IC50: 0.6 µM
[3]
  IC50: 5.2 µM
[4]
  inhibition: 75%
[5]
  Ratio IC50: 0.4
[1]
  IC50: 1.1 µM
[6]
  inhibition: inactive
[7]
  Ratio IC50: 3.4

## CSc1nc2ncnc(NCC(P(=O)(O)O)P(=O)(O)O)c2cc1-c1ccsc1
[1]
  IC50: 8.3 µM

## COc1cccc(-c2cc3c(NCC(P(=O)(O)O)P(=O)(O)O)ncnc3nc2SC)c1
[2]
  IC50: 4.2 µM
[3]
  IC50: 3.3 µM
[4]
  inhibition: 75%
[5]
  Ratio IC50: 2.7
[1]
  IC50: 2.4 µM
[6]
  inhibition: inactive
[7]
  Ratio IC50: 2.1

## O=P(O)(O)C(Nc1ncnc2nc(-c3cccs3)ccc12)P(=O)(O)O
[1]
  IC50: 10.4 µM

## COc1cccc(-c2cnc3ncnc(NCC(P(=O)(O)O)P(=O)(O)O)c3c2)c1
[1]
  IC50: 20 µM

## CSc1nc2ncnc(NC(P(=O)(O)O)P(=O)(O)O)c2cc1-c1ccc(OC(C)C)cc1
[8]
  inhibition: < 10%
[2]
  IC50: 1.4 µM
[3]
  IC50: 1.8 µM
[5]
  Ratio IC50: 1.6
[1]
  IC50: 1.8 µM
[9]
  inhibition: < 10%
[7]
  Ratio IC50: 2.1

## O=C(O)C(=NNc1ccc(Cl)cc1)C(=O)O
[1]
  IC50: 1.5 µM

## O=P(O)(O)C(CNc1ncnc2ncc(-c3ccsc3)cc12)P(=O)(O)O
[1]
  IC50: 9 µM

## CC(C)Oc1ccc(-c2cnc3ncnc(NC(P(=O)(O)O)P(=O)(O)O)c3c2)cc1
[1]
  IC50: 10 µM

## CSc1ccc2c(NC(P(=O)(O)O)P(=O)(O)O)ncnc2n1
[1]
  IC50: > 50 µM

## O=P(O)(O)C(CNc1ncnc2ncccc12)P(=O)(O)O
[1]
  IC50: > 50 µM

## O=P(O)(O)C(Nc1ncnc2ncccc12)P(=O)(O)O
[1]
  IC50: > 50 µM
